Test results from ChEMBL document CHEMBL4038284, “Synthesis of novel quinoline-based 4,5-dihydro-1H-pyrazoles as potential anticancer, antifungal, antibacterial and antiprotozoal agents” (Eur J Med Chem, 2017).

What was measured:
Assay type in all cases: functional
CCRF-CEM = test: Growth inhibition of human CCRF-CEM cells incubated for 48 hrs by sulforhodamine B assay; details: for CC50: read-out: LC50 (the source's name)
How it was run: (§1)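 NCI 60-line screen. Cells in RPMI-1640 with 5% FBS and 2 mM L-glutamine, preincubated 24 h, then time-zero plates TCA-fixed. Compounds from DMSO stocks given at five final concentrations (100, 10, 1.0, 0.1, 0.01 µM) for 48 h at 37 °C, 5% CO2. Cells fixed with 10% TCA, SRB-stained, read at 515 nm. GI50 is the concentration giving 50% lower net protein increase versus control.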

HL-60(TB) = test: Growth inhibition of human HL-60(TB) cells incubated for 48 hrs by sulforhodamine B assay; details: HL-60, 48 h; how it was run: as §1
RPMI-8226 = test: Growth inhibition of human RPMI8226 cells incubated for 48 hrs by sulforhodamine B assay; details: RPMI-8226, 48 h; for CC50: read-out: LC50 (the source's name); how it was run: as §1
SR = test: Growth inhibition of human SR cells incubated for 48 hrs by sulforhodamine B assay; details: for CC50: read-out: LC50 (the source's name); how it was run: as §1
A549 = test: Growth inhibition of human A549/ATCC cells incubated for 48 hrs by sulforhodamine B assay; details: A549, 48 h; how it was run: as §1
NCI-H23 = test: Growth inhibition of human NCI-H23 cells incubated for 48 hrs by sulforhodamine B assay; details: NCI-H23, 48 h
How it was run: (§2)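 Five-dose NCI SRB assay at 100, 10, 1.0, 0.1 and 0.01 μM for 48 h at 37 °C, 5% CO2. Medium was RPMI-1640 with 5% FBS and 2 mM glutamine. Time-zero plates were TCA-fixed at compound addition, A515 read after SRB staining. GI50 was solved from [(Ti−Tz)/(C−Tz)]×100 = 50. Values beyond the tested range are given as > or <.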

NCI-H460 = test: Growth inhibition of human NCI-H460 cells incubated for 48 hrs by sulforhodamine B assay; details: NCI-H460, 48 h; how it was run: as §2
COLO 205 = test: Growth inhibition of human COLO205 cells incubated for 48 hrs by sulforhodamine B assay; details: COLO 205, 48 h
How it was run: (§3)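 NCI five-dose SRB assay (100, 10, 1.0, 0.1, 0.01 µM) with 48 h exposure in RPMI-1640 with 5% FBS and 2 mM L-glutamine. Cells fixed with TCA and stained with SRB, read at 515 nm. GI50 is the concentration where [(Ti−Tz)/(C−Tz)]×100 = 50.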

HCT-116 = test: Growth inhibition of human HCT116 cells incubated for 48 hrs by sulforhodamine B assay; details: HCT-116, 48 h; how it was run: as §3
HCT-15 = test: Growth inhibition of human HCT15 cells incubated for 48 hrs by sulforhodamine B assay; details: HCT-15, 48 h; for CC50: read-out: LC50 (the source's name); how it was run: as §1
HT-29 = test: Growth inhibition of human HT-29 cells incubated for 48 hrs by sulforhodamine B assay; details: HT-29, 48 h; how it was run: as §2
KM12 = test: Growth inhibition of human KM12 cells incubated for 48 hrs by sulforhodamine B assay; details: KM12, 48 h; how it was run: as §2
SW-620 = test: Growth inhibition of human SW620 cells incubated for 48 hrs by sulforhodamine B assay; details: SW-620, 48 h
How it was run: (§4)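 NCI-60 panel cells grown in RPMI-1640 with 5% FBS and 2 mM L-glutamine, preincubated 24 h at 37 °C/5% CO2. Time-zero plates were TCA-fixed at compound addition. DMSO stocks were diluted in medium and tested at five final concentrations (100, 10, 1.0, 0.1, 0.01 µM) for 48 h. Cells were TCA-fixed, stained with SRB and read at 515 nm. GI50 = 50% lower net protein increase versus control.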

SF-268 = test: Growth inhibition of human SF268 cells incubated for 48 hrs by sulforhodamine B assay; details: SF-268, 48 h; how it was run: as §2
SNB-19 = test: Growth inhibition of human SNB19 cells incubated for 48 hrs by sulforhodamine B assay; details: SNB-19, 48 h; how it was run: as §4
SNB-75 = test: Growth inhibition of human SNB75 cells incubated for 48 hrs by sulforhodamine B assay; details: SNB-75, 48 h; for CC50: read-out: LC50 (the source's name); how it was run: as §1
U-251 = test: Growth inhibition of human U251 cells incubated for 48 hrs by sulforhodamine B assay; details: U-251, 48 h; how it was run: as §4
MDA-MB-435 = test: Growth inhibition of human MDA-MB-435 cells incubated for 48 hrs by sulforhodamine B assay; details: MDA-MB-435, 48 h; how it was run: as §2
UACC-62 = test: Growth inhibition of human UACC62 cells incubated for 48 hrs by sulforhodamine B assay; details: UACC-62, 48 h; for CC50: read-out: LC50 (the source's name); how it was run: as §1
OVCAR-3 = test: Growth inhibition of human OVCAR3 cells incubated for 48 hrs by sulforhodamine B assay; details: OVCAR-3, 48 h; how it was run: as §2
OVCAR-4 = test: Growth inhibition of human OVCAR4 cells incubated for 48 hrs by sulforhodamine B assay; details: OVCAR-4, 48 h; how it was run: as §2
OVCAR-8 = test: Growth inhibition of human OVCAR8 cells incubated for 48 hrs by sulforhodamine B assay; details: OVCAR-8, 48 h; how it was run: as §2
NCI/ADR-RES = test: Growth inhibition of human NCI/ADR-RES cells incubated for 48 hrs by sulforhodamine B assay; details: for CC50: read-out: LC50 (the source's name); how it was run: as §1
SK-OV-3 = test: Growth inhibition of human SKOV3 cells incubated for 48 hrs by sulforhodamine B assay; details: SK-OV-3, 48 h; for CC50: read-out: LC50 (the source's name); how it was run: as §1
A498 = test: Growth inhibition of human A498 cells incubated for 48 hrs by sulforhodamine B assay; details: A498, 48 h; for CC50: read-out: LC50 (the source's name); how it was run: as §1
RXF 393 = test: Growth inhibition of human RXF393 cells incubated for 48 hrs by sulforhodamine B assay; details: RXF 393, 48 h; how it was run: as §2
SN12C = test: Growth inhibition of human SN12C cells incubated for 48 hrs by sulforhodamine B assay; how it was run: as §4
PC-3 = test: Growth inhibition of human PC3 cells incubated for 48 hrs by sulforhodamine B assay; details: PC-3, 48 h; how it was run: as §2
MCF7 = test: Growth inhibition of human MCF7 cells incubated for 48 hrs by sulforhodamine B assay; details: MCF7, 48 h; for CC50: read-out: LC50 (the source's name); how it was run: as §1
T47D = test: Growth inhibition of human T47D cells incubated for 48 hrs by sulforhodamine B assay; how it was run: as §4
MDA-MB-468 = test: Growth inhibition of human MDA-MB-468 cells incubated for 48 hrs by sulforhodamine B assay; details: MDA-MB-468, 48 h; how it was run: as §2
[1] = read-out: LC50 (the source's name)

COc1ccc(C2=NN(C=O)C(c3cccc(Nc4ccnc5cc(Cl)ccc45)c3)C2)cc1 (stereo unspecified)
GI50 (CCRF-CEM): 2140 nM
CC50 (CCRF-CEM): > 100000 nM
GI50 (HL-60(TB)): 2030 nM
CC50 (HL-60(TB); [1]): 33600 nM
GI50 (RPMI-8226): 1360 nM
CC50 (RPMI-8226): > 100000 nM
GI50 (SR): 580 nM
CC50 (SR): > 100000 nM
GI50 (A549): 4630 nM
LC50 (concentration giving 50% net cell kill) (A549): > 100000 nM
GI50 (NCI-H23): 1870 nM
CC50 (NCI-H23; [1]): > 100000 nM
GI50 (NCI-H460): 2730 nM
CC50 (NCI-H460; [1]): > 100000 nM
GI50 (COLO 205): 2400 nM
CC50 (COLO 205; [1]): 60600 nM
GI50 (HCT-116): 1840 nM
LC50 (concentration killing 50% of cells) (HCT-116): 24300 nM
GI50 (HCT-15): 2130 nM
CC50 (HCT-15): > 100000 nM
GI50 (HT-29): 1650 nM
LC50 (HT-29): 67400 nM
GI50 (KM12): 2180 nM
CC50 (KM12; [1]): > 100000 nM
GI50 (SW-620): 1730 nM
CC50 (SW-620; [1]): > 100000 nM
GI50 (SF-268): 4790 nM
CC50 (SF-268; [1]): > 100000 nM
GI50 (SNB-19): 5110 nM
CC50 (SNB-19; [1]): > 100000 nM
GI50 (SNB-75): 2560 nM
CC50 (SNB-75): > 100000 nM
GI50 (U-251): 2770 nM
CC50 (U-251; [1]): 51100 nM
GI50 (MDA-MB-435): 370 nM
CC50 (MDA-MB-435; [1]): > 100000 nM
GI50 (UACC-62): 2410 nM
CC50 (UACC-62): 68100 nM
GI50 (OVCAR-3): 1970 nM
CC50 (OVCAR-3; [1]): 63700 nM
GI50 (OVCAR-4): 1540 nM
CC50 (OVCAR-4; [1]): > 100000 nM
GI50 (OVCAR-8): 3290 nM
LC50 (concentration causing 50% net cell kill) (OVCAR-8): > 100000 nM
GI50 (NCI/ADR-RES): 1660 nM
CC50 (NCI/ADR-RES): > 100000 nM
GI50 (SK-OV-3): 3330 nM
CC50 (SK-OV-3): > 100000 nM
GI50 (A498): 1350 nM
CC50 (A498): > 100000 nM
GI50 (RXF 393): 1660 nM
CC50 (RXF 393; [1]): 59200 nM
GI50 (SN12C): 4450 nM
CC50 (SN12C; [1]): > 100000 nM
GI50 (PC-3): 2870 nM
CC50 (PC-3; [1]): > 100000 nM
GI50 (MCF7): 1590 nM
CC50 (MCF7): > 100000 nM
GI50 (T47D): 1390 nM
CC50 (T47D; [1]): > 100000 nM
GI50 (MDA-MB-468): 420 nM
CC50 (MDA-MB-468; [1]): 63800 nM

COc1cccc2c1C(=O)c1c(O)c3c(c(O)c1C2=O)C[C@@](O)(C(=O)CO)C[C@@H]3O[C@H]1C[C@H](N)[C@H](O)[C@H](C)O1 [DOXORUBICIN]
GI50 (CCRF-CEM): 80 nM
CC50 (CCRF-CEM): 100000 nM
GI50 (HL-60(TB)): 120 nM
GI50 (RPMI-8226): 80 nM
CC50 (RPMI-8226): 100000 nM
GI50 (SR): 30 nM
CC50 (SR): 100000 nM
GI50 (A549): 60 nM
GI50 (NCI-H23): 150 nM
GI50 (NCI-H460): 20 nM
GI50 (COLO 205): 180 nM
GI50 (HCT-116): 80 nM
CC50 (HCT-15): 100000 nM
GI50 (HT-29): 120 nM
GI50 (KM12): 270 nM
GI50 (SW-620): 90 nM
GI50 (SF-268): 100 nM
GI50 (SNB-19): 40 nM
GI50 (SNB-75): 70 nM
CC50 (SNB-75): 3300 nM
GI50 (U-251): 40 nM
GI50 (MDA-MB-435): 250 nM
GI50 (UACC-62): 140 nM
CC50 (UACC-62): 1310 nM
GI50 (OVCAR-3): 390 nM
GI50 (OVCAR-4): 370 nM
GI50 (OVCAR-8): 100 nM
CC50 (NCI/ADR-RES): 100000 nM
GI50 (SK-OV-3): 220 nM
CC50 (SK-OV-3): 100000 nM
GI50 (A498): 100 nM
CC50 (A498): 1900 nM
GI50 (RXF 393): 100 nM
GI50 (SN12C): 70 nM
GI50 (PC-3): 320 nM
GI50 (MCF7): 40 nM
CC50 (MCF7): 64100 nM
GI50 (T47D): 60 nM
GI50 (MDA-MB-468): 50 nM
